Experiments:
[1] = target: HDAC2 (Homo sapiens, UniProt Q92769); assay: In vitro HDAC2 inhibition assay; type: biochemical; settings: recombinant human HDAC2, Boc-Lys(acetyl)-AMC
[2] = In vivo antitumor assay, body weight of mice; set-up: species or system nu/nu mice; settings: NTERA-2 cL.D1 xenograft, nude mice, 10 mg/kg daily intraperitoneal, 15 days
How it was run: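 Male nu/nu mice aged 4–6 weeks received subcutaneous NTERA-2 cL.D1 cells (1×10⁷ in PBS). Once tumors reached 90–120 mm³, mice were randomized into four groups: vehicle, two reference inhibitors, or test compound, each at 10 mg/kg by daily intraperitoneal injection. Body weight and caliper tumor volume were recorded every 3 days for 15 days. n = 6 per group; mean ± SD.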

[3] = target: ATM (Homo sapiens, UniProt Q13315); assay: In vitro ATM inhibition assay; type: biochemical; settings: recombinant human ATM, p53 substrate, HTRF
Sequence of ATM (Q13315 whole entry): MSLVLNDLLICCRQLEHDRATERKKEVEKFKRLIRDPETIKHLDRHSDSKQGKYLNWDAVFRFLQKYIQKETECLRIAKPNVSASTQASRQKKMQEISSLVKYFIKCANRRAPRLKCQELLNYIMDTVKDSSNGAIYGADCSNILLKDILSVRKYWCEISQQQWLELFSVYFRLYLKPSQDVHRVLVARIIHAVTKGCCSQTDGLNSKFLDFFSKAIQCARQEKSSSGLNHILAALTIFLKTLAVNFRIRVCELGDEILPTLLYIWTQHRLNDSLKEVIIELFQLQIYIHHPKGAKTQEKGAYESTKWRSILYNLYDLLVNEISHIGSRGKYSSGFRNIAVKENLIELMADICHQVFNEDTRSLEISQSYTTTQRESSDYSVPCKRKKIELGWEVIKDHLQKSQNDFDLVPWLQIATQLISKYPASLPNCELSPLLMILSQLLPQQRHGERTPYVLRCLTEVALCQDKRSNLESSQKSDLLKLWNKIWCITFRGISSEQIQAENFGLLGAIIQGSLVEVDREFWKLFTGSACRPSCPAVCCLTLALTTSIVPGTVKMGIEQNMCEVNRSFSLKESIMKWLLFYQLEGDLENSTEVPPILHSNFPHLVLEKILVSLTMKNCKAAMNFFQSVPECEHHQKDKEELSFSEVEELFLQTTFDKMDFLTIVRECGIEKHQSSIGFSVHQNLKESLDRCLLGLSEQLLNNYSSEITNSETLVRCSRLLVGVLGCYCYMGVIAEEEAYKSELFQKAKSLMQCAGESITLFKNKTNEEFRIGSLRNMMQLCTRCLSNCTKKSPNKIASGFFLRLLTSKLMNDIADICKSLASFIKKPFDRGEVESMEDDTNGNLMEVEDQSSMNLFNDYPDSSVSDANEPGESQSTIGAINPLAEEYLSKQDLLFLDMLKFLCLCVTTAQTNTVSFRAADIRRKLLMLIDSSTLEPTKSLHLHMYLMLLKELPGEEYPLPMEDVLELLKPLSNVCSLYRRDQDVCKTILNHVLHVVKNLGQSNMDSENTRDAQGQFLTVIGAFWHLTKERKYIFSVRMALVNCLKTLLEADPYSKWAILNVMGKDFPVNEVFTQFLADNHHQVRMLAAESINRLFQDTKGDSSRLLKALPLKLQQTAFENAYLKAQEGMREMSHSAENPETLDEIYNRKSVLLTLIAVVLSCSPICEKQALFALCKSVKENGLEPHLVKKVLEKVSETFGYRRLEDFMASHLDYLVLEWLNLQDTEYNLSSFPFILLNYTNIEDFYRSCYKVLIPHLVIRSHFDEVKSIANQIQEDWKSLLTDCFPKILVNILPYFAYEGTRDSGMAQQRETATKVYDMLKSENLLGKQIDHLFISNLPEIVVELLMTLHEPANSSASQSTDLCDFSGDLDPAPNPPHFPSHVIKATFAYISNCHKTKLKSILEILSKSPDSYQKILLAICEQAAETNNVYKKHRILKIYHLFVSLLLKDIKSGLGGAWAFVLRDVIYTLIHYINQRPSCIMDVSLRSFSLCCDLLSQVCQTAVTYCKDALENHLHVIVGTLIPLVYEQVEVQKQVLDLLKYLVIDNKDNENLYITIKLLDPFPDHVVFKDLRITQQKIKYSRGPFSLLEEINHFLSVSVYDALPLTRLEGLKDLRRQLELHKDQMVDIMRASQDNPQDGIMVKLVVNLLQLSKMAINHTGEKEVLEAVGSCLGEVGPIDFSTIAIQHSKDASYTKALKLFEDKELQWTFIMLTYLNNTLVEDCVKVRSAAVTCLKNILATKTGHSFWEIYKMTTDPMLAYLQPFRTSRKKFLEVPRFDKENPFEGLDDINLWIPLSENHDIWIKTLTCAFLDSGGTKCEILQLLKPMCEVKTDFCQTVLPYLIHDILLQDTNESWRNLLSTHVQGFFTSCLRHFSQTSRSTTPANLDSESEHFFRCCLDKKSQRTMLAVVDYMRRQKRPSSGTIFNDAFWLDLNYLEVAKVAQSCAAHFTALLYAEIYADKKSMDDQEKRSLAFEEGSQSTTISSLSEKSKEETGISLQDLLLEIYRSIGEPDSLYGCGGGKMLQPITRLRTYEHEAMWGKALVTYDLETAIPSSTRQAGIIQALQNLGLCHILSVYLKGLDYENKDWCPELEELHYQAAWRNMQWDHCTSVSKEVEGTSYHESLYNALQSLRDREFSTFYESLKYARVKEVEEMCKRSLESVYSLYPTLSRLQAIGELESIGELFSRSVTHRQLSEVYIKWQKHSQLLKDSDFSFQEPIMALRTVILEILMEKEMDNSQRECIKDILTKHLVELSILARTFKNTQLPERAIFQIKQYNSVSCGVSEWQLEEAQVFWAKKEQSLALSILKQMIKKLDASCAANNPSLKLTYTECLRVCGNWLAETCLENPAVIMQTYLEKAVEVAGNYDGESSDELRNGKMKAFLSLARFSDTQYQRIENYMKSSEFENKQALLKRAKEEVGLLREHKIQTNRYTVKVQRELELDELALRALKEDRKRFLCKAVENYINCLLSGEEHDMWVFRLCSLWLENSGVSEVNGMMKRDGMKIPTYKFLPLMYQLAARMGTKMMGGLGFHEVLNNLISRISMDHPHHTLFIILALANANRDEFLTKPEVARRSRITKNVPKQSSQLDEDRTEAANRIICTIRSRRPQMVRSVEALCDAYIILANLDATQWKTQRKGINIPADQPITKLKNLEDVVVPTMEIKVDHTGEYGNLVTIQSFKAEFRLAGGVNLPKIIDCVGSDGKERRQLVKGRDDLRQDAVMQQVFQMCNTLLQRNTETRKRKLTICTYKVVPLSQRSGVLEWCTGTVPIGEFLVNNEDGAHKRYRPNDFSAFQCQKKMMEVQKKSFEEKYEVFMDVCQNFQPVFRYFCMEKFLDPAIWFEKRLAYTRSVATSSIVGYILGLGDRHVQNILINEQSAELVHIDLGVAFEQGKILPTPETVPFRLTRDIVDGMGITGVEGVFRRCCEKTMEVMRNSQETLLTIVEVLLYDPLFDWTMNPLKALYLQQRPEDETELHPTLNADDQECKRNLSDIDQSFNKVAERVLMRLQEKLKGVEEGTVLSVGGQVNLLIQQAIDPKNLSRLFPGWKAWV

Sequence of HDAC2 (Q92769 whole entry): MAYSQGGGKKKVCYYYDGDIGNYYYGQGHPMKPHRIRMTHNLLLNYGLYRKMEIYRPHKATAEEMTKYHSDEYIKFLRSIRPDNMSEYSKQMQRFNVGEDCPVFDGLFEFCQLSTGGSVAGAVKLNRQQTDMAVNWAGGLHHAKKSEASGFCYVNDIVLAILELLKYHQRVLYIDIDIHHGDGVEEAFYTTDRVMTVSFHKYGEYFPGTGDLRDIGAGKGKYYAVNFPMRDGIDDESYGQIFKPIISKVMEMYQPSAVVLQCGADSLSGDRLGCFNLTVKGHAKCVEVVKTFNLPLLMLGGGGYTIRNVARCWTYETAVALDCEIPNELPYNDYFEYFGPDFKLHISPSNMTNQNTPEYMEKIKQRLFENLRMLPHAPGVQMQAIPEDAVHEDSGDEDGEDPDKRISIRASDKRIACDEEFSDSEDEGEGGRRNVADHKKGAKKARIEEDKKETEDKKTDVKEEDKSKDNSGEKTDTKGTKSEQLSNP

## COc1cc2ncc3c(c2cc1-c1cn(C)nc1C)n(-c1c(F)cncc1OC)c(=O)n3C [Lartesertib]
[1]
  HDAC2 (IC50, nM): no inhibition
[1]; listed as lartesertib
  HDAC2 (IC50, nM): no inhibitory effect

## O=C(CCCCCCC(=O)Nc1ccccc1)NO [Vorinostat]
[2]
  body weight of mice: slight decrease
[3]
  ATM (IC50, nM): no inhibition
[3]; listed as vorinostat
  ATM (IC50, nM): did not affect
